Series [1] in a line: Inhibition of Escherichia coli (K12J53) Dihydopteroate synthase. In short, it runs like this:
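Ammonium sulfate fraction (30–70%) from alumina-disrupted E. coli K12J53 grown on brain-heart infusion agar at 37 °C; it contains both pyrophosphokinase and synthase. Read-out was [14C]dihydropteroate. The 50% inhibitory concentration came from 1/dpm vs. concentration plots, divided by p-aminobenzoate concentration (EII50).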

Series [2] can be described thus: PKa value was measured. Format: physicochemical.
The next series has as its system Escherichia coli. The series is described as follows: In vitro inhibition of Escherichia coli (K12J53) growth.

Molecules are shown by their SMILES.

In turn, `Nc1ccc(S(N)(=O)=O)cc1` yielded an EII50 in series [1] of 25.
On to `N#CNS(=O)(=O)c1ccc(N)cc1`, for which the pKa in series [2] was determined as 2.92. In addition, the GII50 with Escherichia coli is more than 50000. In series [1], this compound displayed an EII50 of 8.
`Nc1ccc(S(=O)(=O)Nc2ncccn2)cc1` returned an EII50 in series [1] of 2.56.
The compound `Nc1ccc(S(=O)(=O)Nc2nccs2)cc1` [SULFATHIAZOLE] had a pKa in series [2] of 7.23. This compound also registered an EII50 in series [1] of 0.9.
In the series with Escherichia coli, `CN(c1nccs1)S(=O)(=O)c1ccc(N)cc1` had a GII50 of more than 10000. This compound had an EII50 in series [1] of 35.4.
For `Cc1cc(C)nc(N(C)S(=O)(=O)c2ccc(N)cc2)n1`, in series [1], the EII50 is 10.8.
In turn, `Cn1cccc/c1=N/S(=O)(=O)c1ccc(N)cc1` came in with a GII50 in the series on Escherichia coli of 30000. Also, the EII50 in series [1] was found to be 8.
In the case of `Cn1cccn/c1=N\S(=O)(=O)c1ccc(N)cc1`, the GII50 in the series on Escherichia coli is more than 100000. This compound came in with an EII50 in series [1] of 31.2.
In series [2], `CNS(=O)(=O)c1ccc(N)cc1` displayed a pKa of 10.8. In the series with Escherichia coli, this compound showed a GII50 of 60000. Besides, the EII50 in series [1] is 32.4.
Consider `COc1cc(NS(=O)(=O)c2ccc(N)cc2)nc(OC)n1` [SULFADIMETHOXINE], for which the pKa in series [2] worked out at 5.98. In series [1], the EII50 was 0.85.
Taken in the same sequence, the figures for `Cc1cc(C)nc(NS(=O)(=O)c2ccc(N)cc2)n1` [SULFAMETHAZINE] were 7.51 and 1.92.
For `Nc1ccc(S(=O)(=O)NC(=O)c2ccccc2)cc1` [SULFABENZAMIDE], in series [2], the pKa stood at 4.57. The compound further registered an EII50 in series [1] of 5.2.
Taken in the same sequence, the figures for `NC(=O)NS(=O)(=O)c1ccc(N)cc1` [SULFACARBAMIDE] were 5.42 and 8.4.
Taken in the same sequence, the figures for `Cc1nnc(NS(=O)(=O)c2ccc(N)cc2)s1` [SULFAMETHIZOLE] were 5.22 and 0.4.
`CN(c1ccccn1)S(=O)(=O)c1ccc(N)cc1` came in with a GII50 with Escherichia coli of 40000. In series [1], this compound gave an EII50 of 30.
Taken in the same sequence, the figures for `Cc1cc(C)n(C)/c(=N/S(=O)(=O)c2ccc(N)cc2)n1` were 52000 and 26.
The matching figures for `Cn1ccs/c1=N\S(=O)(=O)c1ccc(N)cc1`: more than 10000 and 13.4.
In series [2], `Nc1ccc(S(=O)(=O)Nc2ccccn2)cc1` [SULFAPYRIDINE] gave a pKa of 8.56. The compound further returned an EII50 in series [1] of 4.2.
Consider `CC(=O)NS(=O)(=O)c1ccc(N)cc1` [SULFACETAMIDE], for which the pKa in series [2] amounted to 5.38. This compound registered an EII50 in series [1] of 4.44.
In turn, `CN(c1ncccn1)S(=O)(=O)c1ccc(N)cc1` registered a GII50 in the series on Escherichia coli of 10000. This compound also yielded an EII50 in series [1] of 9.2.
As for `N=C(N)NS(=O)(=O)c1ccc(N)cc1`, the EII50 in series [1] was determined as 10.2.
In the series on Escherichia coli, `CN(C)S(=O)(=O)c1ccc(N)cc1` registered a GII50 of more than 35000. In series [1], this compound showed an EII50 of 82.
